# Source: ChEMBL document CHEMBL3351994, “Synthesis and biological evaluation of novel millepachine derivatives as a new class of tubulin polymerization inhibitors” (J Med Chem, 2014)
# Legend:
# [1] = Solubility in PBS solution by nephelometry; format: physicochemical
# Method in brief: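 Maximum soluble concentration in PBS, determined by nephelometry.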
# [2] = Toxicity in iv dosed BALB/c mouse; format: organism-based; conditions: in vivo
# Method in brief: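 Maximum tolerated dose in BALB/c mice (SPF, 18−22 g, 6−8 weeks, half female and half male). Graded doses given intravenously, n = 4 per dose. Survival and adverse effects recorded every other day after dosing. MTD defined as the largest dose given before one death occurs.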
# AGS = test: Antiproliferative activity against human AGS cells assessed as inhibition of cell proliferation after 48 hrs by MTT assay; format: functional, cell-based
# Method in brief: (§1)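 Cells grown at 37 °C in humidified 5% CO2. K562, C26 and HCT lines in RPMI-1640; other lines in DMEM; both media with 10% FBS, penicillin and streptomycin. 1000 cells/well seeded, incubated overnight, then compound at various doses for 48 h. MTT added for 4 h, formazan dissolved in DMSO, absorbance read at 590 nm. IC50 from dose–response curves, mean ± SEM of at least three independent experiments.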
# MCF7 = test: Antiproliferative activity against human MCF7 cells assessed as inhibition of cell proliferation after 48 hrs by MTT assay; format: functional, cell-based; conditions: MCF7, 48 h; method in brief: as §1
# [3] = Antitumor activity against mouse C26 cells xenografted in Balb/C mouse assessed as tumor mass changes at 5 mg/kg, iv dosed every 4 days for 4 days; format: functional
# Method in brief: (§2)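 Female Balb/c or athymic nude mice, 5–6 weeks old. 5 × 10^6 cells in HBSS implanted sc in the right flank/armpit. Treatment began at tumor volume 100 mm3, 6 mice per group; vehicle was 2.5% Tween-80 and 2.5% ethanol. Tumor volume (π/6 × L × W²) and body weight measured every 2 days. Inhibition = (1 − treated/control tumor weight) × 100%.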
# [4] = Antiproliferative activity against human HCT15 cells assessed as inhibition of cell proliferation after 48 hrs by MTT assay; format: functional, cell-based; conditions: HCT-15, 48 h; method in brief: as §1
# NCI-H358 = test: Antiproliferative activity against human NCI-H358 cells assessed as inhibition of cell proliferation after 48 hrs by MTT assay; format: functional, cell-based; conditions: NCI-H358, 48 h; method in brief: as §1
# Mus musculus [5] = test: Toxicity in cisplatin-resistant human […] cells xenografted Balb/C mouse assessed as body weight changes at 5 mg/kg, iv dosed every 4 days for 4 days; format: organism-based, A2780cisR; design: dose 5 mg/kg, route intravenous; conditions: in vivo, 96 h
# Method in brief: (§3)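 Xenografts: 5 × 10^6 tumour cells injected sc in right armpit/flank of 5−6-week-old female mice; at 100 mm3 tumour volume, randomized (6 per group) and dosed in vehicle of 2.5% Tween-80 and 2.5% ethanol; body weights and caliper tumour volumes recorded every 2 days, toxicity signs and mortality daily.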
# [6] = Antiproliferative activity against human A2780S cells assessed as inhibition of cell proliferation after 48 hrs by MTT assay; format: functional, cell-based; conditions: A2780, 48 h
# Method in brief: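 Cells grown in DMEM with 10% FBS, penicillin/streptomycin at 37 °C, 5% CO2. 1000 cells/well seeded, incubated overnight, then exposed to various doses for 48 h. MTT added for 4 h, formazan dissolved in DMSO, absorbance read at 590 nm. IC50 = concentration inhibiting proliferation by 50%, mean ± SEM of dose–response curves from at least three independent experiments.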
# Mus musculus [7] = test: Toxicity in mouse C26 cells xenografted Balb/C mouse assessed as mortality level at 5 mg/kg, iv dosed every 4 days for 4 days; format: organism-based; design: dose 5 mg/kg, route intravenous; conditions: in vivo, 96 h
# Method in brief: (§4)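 Female Balb/C or athymic nude mice, 5−6 weeks old, implanted sc in the right flank/armpit with 5 × 10^6 cells in HBSS. Once tumors reached 100 mm3, mice were randomized (6 per group) and dosed with vehicle (2.5% Tween-80, 2.5% ethanol) or drug. Toxicity signs and mortality observed daily. Body weight and caliper tumor volume measured every 2 days.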
# Mus musculus [8] = test: Toxicity in cisplatin-resistant human […] cells xenografted Balb/C mouse assessed as mortality level at 5 mg/kg, iv dosed every 4 days for 4 days; format: organism-based, A2780cisR; design: dose 5 mg/kg, route intravenous; conditions: in vivo, 96 h; method in brief: as §4
# [9] = Antitumor activity against cisplatin-resistant human […] cells xenografted in Balb/C mouse assessed as tumor mass changes at 5 mg/kg, iv dosed every 4 days for 4 days; format: functional, A2780cisR; method in brief: as §2
# [10] = Antiproliferative activity against mouse C26 cells assessed as inhibition of cell proliferation after 48 hrs by MTT assay; format: functional, cell-based; conditions: C26, 48 h; method in brief: as §1
# [11] = Antiproliferative activity against human DLD1 cells assessed as inhibition of cell proliferation after 48 hrs by MTT assay; format: functional, cell-based; conditions: DLD-1, 48 h; method in brief: as §1
# Mus musculus [12] = test: Toxicity in mouse C26 cells xenografted Balb/C mouse assessed as body weight changes at 5 mg/kg, iv dosed every 4 days for 4 days; format: organism-based; design: dose 5 mg/kg, route intravenous; conditions: in vivo, 96 h; method in brief: as §3
# [13] = Antiproliferative activity against taxol resistant human […] cells assessed as inhibition of cell proliferation after 48 hrs by MTT assay; format: functional, cell-based; conditions: A2780, 48 h; method in brief: as §1
# U-251 = test: Antiproliferative activity against human U251 cells assessed as inhibition of cell proliferation after 48 hrs by MTT assay; format: functional, cell-based; conditions: U-251, 48 h; method in brief: as §1
# HepG2 [14] = test: Antiproliferative activity against human HepG2 cells assessed as inhibition of cell proliferation after 48 hrs by MTT assay; format: functional, cell-based; method in brief: as §1
# [15] = Antiproliferative activity against taxol resistant human HCT8 cells assessed as inhibition of cell proliferation after 48 hrs by MTT assay; format: functional, cell-based; conditions: HCT-8, 48 h; method in brief: as §1
# Rattus norvegicus [16] = test: AUC in rat at 3 mg/kg, iv; format: ADME, organism-based, Plasma; design: dose 3 mg/kg, route intravenous; conditions: in vivo
# Method in brief: (§5)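 Rat pharmacokinetics; oral and intravenous dosing, with group sizes of 5, 5 and 4 rats. Parameters derived: systemic clearance, volume of distribution, area under the plasma concentration–time curve, maximum plasma concentration and percent oral bioavailability.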
# [17] = Antitumor activity against human A2780S cells xenografted in Balb/C mouse assessed as tumor mass changes at 10 mg/kg, iv dosed every 2 days for 8 days; format: functional, A2780; method in brief: as §2
# [18] = Cmax in rat at 3 mg/kg, iv; format: ADME, organism-based; design: dose 3 mg/kg, route intravenous; conditions: in vivo; method in brief: as §5
# Mus musculus [19] = test: Toxicity in mouse C26 cells xenografted Balb/C mouse assessed as body weight changes at 10 mg/kg, iv dosed every 2 days for 8 days; format: organism-based; design: dose 10 mg/kg, route intravenous; conditions: in vivo; method in brief: as §3
# Mus musculus [20] = test: Toxicity in human HepG2 cells xenografted Balb/C mouse assessed as mortality level at 25 mg/kg, po dosed every 2 days for 11 days; format: organism-based; design: dose 25 mg/kg, route oral; conditions: in vivo; method in brief: as §4
# Rattus norvegicus [21] = test: Systemic clearance in rat at 15 mg/kg, po; format: ADME, organism-based; design: dose 15 mg/kg, route oral; conditions: in vivo
# [22] = Cmax in rat at 15 mg/kg, po; format: ADME, organism-based; design: dose 15 mg/kg, route oral; conditions: in vivo; method in brief: as §5
# HepG2 [23] = test: Antitumor activity against human HepG2 cells xenografted in Balb/C mouse assessed as tumor mass changes at 25 mg/kg, po dosed every 2 days for 11 days; format: functional; method in brief: as §2
# [24] = Volume of distribution at steady state in rat at 3 mg/kg, iv; format: ADME, organism-based; design: dose 3 mg/kg, route intravenous; conditions: in vivo, read-out: Vdss
# Mus musculus [25] = test: Toxicity in mouse C26 cells xenografted Balb/C mouse assessed as mortality level at 10 mg/kg, iv dosed every 2 days for 8 days; format: organism-based; design: dose 10 mg/kg, route intravenous; conditions: in vivo; method in brief: as §4
# [26] = Antitumor activity against mouse C26 cells xenografted in Balb/C mouse assessed as tumor mass changes at 10 mg/kg, iv dosed every 2 days for 8 days; format: functional; method in brief: as §2
# [27] = Antitumor activity against cisplatin-resistant human […] cells xenografted in Balb/C mouse assessed as tumor mass changes at 10 mg/kg, iv dosed every 2 days for 7 days; format: functional, A2780cisR; method in brief: as §2
# Mus musculus [28] = test: Toxicity in cisplatin-resistant human […] cells xenografted Balb/C mouse assessed as mortality level at 10 mg/kg, iv dosed every 2 days for 7 days; format: organism-based, A2780cisR; design: dose 10 mg/kg, route intravenous; conditions: in vivo; method in brief: as §4
# Rattus norvegicus [29] = test: AUC in rat at 15 mg/kg, po; format: ADME, organism-based, Plasma; design: dose 15 mg/kg, route oral; conditions: in vivo; method in brief: as §5
# Mus musculus [30] = test: Toxicity in human A2780S cells xenografted Balb/C mouse assessed as mortality level at 10 mg/kg, iv dosed every 2 days for 8 days; format: organism-based, A2780; design: dose 10 mg/kg, route intravenous; conditions: in vivo; method in brief: as §4
# Mus musculus [31] = test: Toxicity in human A2780S cells xenografted Balb/C mouse assessed as body weight changes at 10 mg/kg, iv dosed every 2 days for 8 days; format: organism-based, A2780; design: dose 10 mg/kg, route intravenous; conditions: in vivo; method in brief: as §3
# Mus musculus [32] = test: Toxicity in human HepG2 cells xenografted Balb/C mouse assessed as body weight changes at 25 mg/kg, po dosed every 2 days for 11 days; format: organism-based; design: dose 25 mg/kg, route oral; conditions: in vivo; method in brief: as §3
# Mus musculus [33] = test: Toxicity in cisplatin-resistant human […] cells xenografted Balb/C mouse assessed as body weight changes at 10 mg/kg, iv dosed every 2 days for 7 days; format: organism-based, A2780cisR; design: dose 10 mg/kg, route intravenous; conditions: in vivo; method in brief: as §3
# [34] = Oral bioavailability in rat at 15 mg/kg; format: ADME, organism-based; conditions: in vivo
# Rattus norvegicus [35] = test: Volume of distribution at steady state in rat at 15 mg/kg, po; format: ADME, organism-based; design: dose 15 mg/kg, route oral; conditions: in vivo
# Rattus norvegicus [36] = test: Systemic clearance in rat at 3 mg/kg, iv; format: ADME, organism-based; design: dose 3 mg/kg, route intravenous; conditions: in vivo
structure (smiles),measurement,setting,value
COc1ccc(/C=C/C(=O)c2ccc(OC)c3c2OC(C)(C)C=C3)cc1N.O=S(=O)(O)O,solubility kinetic,[1],58 µg/mL
same,MTD,[2],200 mg/kg
CC(=O)O[C@H]1C(=O)[C@@]2(C)[C@H]([C@H](OC(=O)c3ccccc3)[C@]3(O)C[C@H](OC(=O)[C@H](O)[C@@H](NC(=O)c4ccccc4)c4ccccc4)C(C)=C1C3(C)C)[C@]1(OC(C)=O)CO[C@@H]1C[C@@H]2O [PACLITAXEL],IC50,AGS,8 nM
same,IC50,MCF7,132 nM
same,Activity,[3],76%
same,IC50,[4],24 nM
same,IC50,NCI-H358,2 nM
same,Activity,Mus musculus [5],-5.6%
same,IC50,[6],4 nM
same,Activity,Mus musculus [7],Non-toxic
same,Activity,Mus musculus [8],Non-toxic
same,Activity,[9],69%
same,IC50,[10],210 nM
same,IC50,[11],16 nM
same,Activity,Mus musculus [12],-3.7%
same,IC50,[13],107 nM
same,IC50,U-251,23 nM
same,IC50,"HepG2 [14]; Homo sapiens, HepG2, 48 h",38 nM
same,IC50,[15],266 nM
COc1ccc(/C=C/C(=O)c2ccc(OC)c3c2OC(C)(C)C=C3)cc1N.Cl,solubility kinetic,[1],64 µg/mL
same,AUC,Rattus norvegicus [16],973 ng·h/mL
same,Activity,[17],61%
same,Cmax,[18],1510 ng/mL
same,Activity,Mus musculus [19],0.8%
same,Activity,Mus musculus [20],Non-toxic
same,CL,Rattus norvegicus [21],123 mL/min/kg
same,Cmax,[22],449 ng/mL
same,Activity,HepG2 [23],78%
same,Vd,[24],31 L/kg
same,Activity,Mus musculus [25],Non-toxic
same,Activity,[26],86%
same,Activity,[27],51%
same,IC50,HepG2 [14]; hepg2,9 nM
same,Activity,Mus musculus [28],Non-toxic
same,MTD,[2],250 mg/kg
same,AUC,Rattus norvegicus [29],2260 ng·h/mL
same,Activity,Mus musculus [30],Non-toxic
same,Activity,Mus musculus [31],-2.5%
same,Activity,Mus musculus [32],7.6%
same,Activity,Mus musculus [33],1%
same,bioavailability,[34],47%
same,Vdss,Rattus norvegicus [35],47 L/kg
same,CL,Rattus norvegicus [36],50 mL/min/kg
